The subject of data set [1] is Rattus norvegicus. Put plainly: Downregulation of ERK phosphorylation in Sprague-Dawley rat adult hippocampus at 2 to 20 mg/kg, ip qd preincubated for 28 days followed by BrdU addition at 2 hrs interval for twice on day 29 measured at 28 days post BrdU pulse by immunoblot assay. It counts as functional, organism-based. Summed up:
(§1)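 Male SD rats (received at 10 weeks, acclimatized 7 days) were dosed ip once daily for 28 days. The compounds were given in soybean oil with 10% ethanol, and the vehicle group received 10% ethanol in oil. BrdU was given 100 mg/kg twice, 2 h apart, on day 29. Hippocampal tissue was taken 24 h or 28 days later. Lysates were made in RIPA with protease inhibitors and run on 12% SDS-PAGE. Akt, pAkt, ERK1/2 and pERK1/2 were immunoblotted and read by densitometry against GAPDH, normalized to vehicle = 1.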

The subject of data set [2] is Rattus norvegicus. Nature of the data set: In vivo neurogenic activity in Sprague-Dawley rat neural progenitor cells at 4 mg/kg, ip qd pretreated for 28 days followed by BrdU addition at 2 hrs interval for twice on day 29 measured after 24 hrs by BrdU incorporation assay relative to control. It counts as functional. Summed up: (§2)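 Male SD rats aged 10 weeks, acclimatized 7 days (11 weeks old at start), dosed ip once daily for 28 days with compound in soybean oil containing 10% ethanol; vehicle group received 10% ethanol in oil. On day 29, BrdU in saline given twice at 100 mg/kg, 2 h apart. Rats sacrificed 24 h after the last BrdU. BrdU+ cells in SGZ-GCL counted by DAB immunostaining of 30 µm cryosections; n = 8; mean ± SEM.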

In data set [3] the test system is Rattus norvegicus. Nature of the data set: In vivo neurogenic activity in Sprague-Dawley rat neural progenitor cells assessed as differentiation of new born NPCs to mature functional neurons at 20 mg/kg, ip qd preincubated for 28 days followed by BrdU addition at 2 hrs interval for twice on day 29 measured at 28 days post BrdU pulse by NeuN/BrdU double staining based assay relative to control. Summed up:
(§3)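 SD male rats, 11 weeks old, were given compound ip daily for 28 days in 10% ethanol/soybean oil. On day 29 they received BrdU 100 mg/kg ip twice, 2 h apart, and were perfused 28 days after the last BrdU. Fixed 30 µm cryosections were co-stained for BrdU and NeuN by fluorescence. BrdU+ cells and the BrdU+NeuN+/BrdU+ fraction were counted against vehicle, mean ± SEM, n = 8.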

A short description of data set [4]: Cytotoxicity against human SH-SY5Y cells assessed as cell survival at 1000 uM after 24 hrs by MTT assay relative to control. It counts as cell-based. The note with it: read-out: Survival. Summed up:
(§4)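 SH-SY5Y human neuroblastoma cells seeded at 5 × 10⁴ cells/mL, incubated 24 h at 37 °C, then exposed to compounds at final concentrations of […] for 24 h. MTT added for a further 4 h at 37 °C. Absorbance read at 570 nm and reported as percent viability. Five parallel samples per condition.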
(In general: Tetrazolium assays rely on reduction of a dye to a coloured formazan, in cell work by metabolically active cells.)

Data set [5] has as its system Rattus norvegicus. Put plainly: Effect on ERK expression in Sprague-Dawley rat adult hippocampus at 2.2 to 4 mg/kg, ip qd preincubated for 28 days followed by BrdU addition at 2 hrs interval for twice on day 29 measured at 24 hrs post BrdU pulse by immunoblot assay. It counts as functional, organism-based. The essentials: as §1
A general note: In western blotting, separated proteins are transferred to a membrane and probed.

Data set [6] relates to Rattus norvegicus. Nature of the data set: In vivo neurogenic activity in Sprague-Dawley rat neural progenitor cells at 2.2 mg/kg, ip qd pretreated for 28 days followed by BrdU addition at 2 hrs interval for twice on day 29 measured after 24 hrs by BrdU incorporation assay. It counts as functional, organism-based. Summed up: as §2
In general terms: Dividing cells build labelled thymidine or BrdU into new DNA.

Data set [7] concerns Rattus norvegicus. Put plainly: Effect on AKT expression in Sprague-Dawley rat adult hippocampus at 2 to 20 mg/kg, ip qd preincubated for 28 days followed by BrdU addition at 2 hrs interval for twice on day 29 measured at 28 days post BrdU pulse by immunoblot assay. It counts as functional, organism-based. The essentials:
as §1

Data set [8] deals with Rattus norvegicus. Nature of the data set: In vivo neurogenic activity in Sprague-Dawley rat neural progenitor cells assessed as differentiation of new born NPCs to mature functional neurons at 2 mg/kg, ip qd preincubated for 28 days followed by BrdU addition at 2 hrs interval for twice on day 29 measured at 28 days post BrdU pulse by NeuN/BrdU double staining based assay relative to control. Summed up: as §3

Data set [9] is described as follows: Cytotoxicity against human SH-SY5Y cells assessed as cell survival at 500 uM after 24 hrs by MTT assay relative to control. It counts as cell-based. The note with it: read-out: Survival. The essentials: as §4
Data set [10] has as its system Rattus norvegicus. Put plainly: Downregulation of AKT phosphorylation in Sprague-Dawley rat adult hippocampus at 2.2 to 4 mg/kg, ip qd preincubated for 28 days followed by BrdU addition at 2 hrs interval for twice on day 29 measured at 24 hrs post BrdU pulse by immunoblot assay. It counts as functional, organism-based. The following applies: in the assay text read “Upregulation” for “Downregulation”. The essentials: as §1

For data set [11], the system named is Rattus norvegicus. Put plainly: Downregulation of ERK phosphorylation in Sprague-Dawley rat adult hippocampus at 2.2 to 4 mg/kg, ip qd preincubated for 28 days followed by BrdU addition at 2 hrs interval for twice on day 29 measured at 24 hrs post BrdU pulse by immunoblot assay. It counts as functional, organism-based. The following applies: in the assay text read “Upregulation” for “Downregulation”. The essentials: as §1

Data set [12] has as its system Rattus norvegicus. Nature of the data set: Downregulation of AKT phosphorylation in Sprague-Dawley rat adult hippocampus at 2 to 20 mg/kg, ip qd preincubated for 28 days followed by BrdU addition at 2 hrs interval for twice on day 29 measured at 28 days post BrdU pulse by immunoblot assay. It counts as functional, organism-based. The essentials: as §1
Data set [13] concerns Rattus norvegicus. Put plainly: Effect on AKT expression in Sprague-Dawley rat adult hippocampus at 2.2 to 4 mg/kg, ip qd preincubated for 28 days followed by BrdU addition at 2 hrs interval for twice on day 29 measured at 24 hrs post BrdU pulse by immunoblot assay. It counts as functional, organism-based. Summed up: as §1
Data set [14] in a line: Cytotoxicity against human SH-SY5Y cells assessed as cell survival at 100 uM after 24 hrs by MTT assay relative to control. It counts as cell-based. The note with it: read-out: Survival. The essentials: as §4
Data set [15] relates to Rattus norvegicus. Put plainly: In vivo neurogenic activity in Sprague-Dawley rat neural progenitor cells assessed as differentiation of new born NPCs to mature functional neurons at 4 mg/kg, ip qd preincubated for 28 days followed by BrdU addition at 2 hrs interval for twice on day 29 measured at 28 days post BrdU pulse by NeuN/BrdU double staining based assay relative to control. Summed up:
as §3

The test system of data set [16] is Rattus norvegicus. Put plainly: Effect on ERK expression in Sprague-Dawley rat adult hippocampus at 2 to 20 mg/kg, ip qd preincubated for 28 days followed by BrdU addition at 2 hrs interval for twice on day 29 measured at 28 days post BrdU pulse by immunoblot assay. It counts as functional, organism-based. The essentials: as §1
Data set [17] concerns Rattus norvegicus. Put plainly: In vivo neurogenic activity in Sprague-Dawley rat neural progenitor cells at 2 mg/kg, ip qd preincubated for 28 days followed by BrdU addition at 2 hrs interval for twice on day 29 measured at 28 days post BrdU pulse by BrdU double staining based assay relative to control. It counts as functional. The essentials: as §3

The source made the active and inactive calls. No cut-off for these calls is given here.

For `CC(=O)Nc1ccc(/C=C/c2ccc3c(c2)OCO3)cc1`, the outcome in data set [1], in [2], in data set [5], in [6], in data set [7] and in data set [10] was Active. For the same compound, the result in [11], in [12], in data set [13] and in [16] was Active. The “fold change (FC)” value in data set [3] is given as 2.3; in data set [8], 4.6; in data set [15], 3.1; in data set [17] it was 4.2. The viability at 24 h, 1000 µM in data set [4] is 80.4%. Moreover, the viability at 24 h, 500 µM in data set [9] turned out to be 91.9%. The viability at 24 h, 100 µM in data set [14] is 97%.

The values are drawn from ChEMBL document CHEMBL4138103, “Discovery of efficient stimulators for adult hippocampal neurogenesis based on scaffolds in dragon's blood” (Eur J Med Chem, 2017).
